This is a sample that favours compounds with a hit; in the whole collection about 2% have one here.
Arrestin-AP2 inh – inhibitors of human beta-arrestin and AP2 interaction; FITC-arrestin peptide / GST-AP2 beads, flow cytometry; AP2 beta2 appendage carries R879A mutation; inhibition, % at 10 µM; 340,000 tested, 0.31% active; AID 504490;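 active = inhibition above a set limit, near 3 SD of compounds lacking own fluorescence, cut at about 54% in these data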;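 also: plate controls were DMSO wells for no effect and 5 µM unlabelled arrestin peptide for full effect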
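System: GST-AP2 R879A glutathione beads | Also added: FITC-arrestin peptide, 50 nM | Times: 12 min plus 1 h, RT | Signal: Bead flow cytometry, FITC channel | Buffer or medium: PBS with 0.05% Tween 20 and 0.1% BSA | Read-out basis: Percent drop in bead-associated FITC signal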
B2AR ag – activates human beta-2 adrenergic receptor causing internalization | P07550 | Am2.2-beta2AR cells, FAP receptor internalization, flow cytometry | response, % (test concentration not listed) | 340,000 tested, 0.43% active;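 active = response above a set limit, near 3 SD of response in nonfluorescent compounds, cut at about 42% in these data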
TAG inh – triacylglycerol accumulation inhibition; H9c2 cells, Nile Red lipid (TAG) fluorescence; cells loaded with 200 µM oleic acid; inhibition, % at 12.5 µM; 230,000 tested, 0.66% active; AID 651582;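 active = pattern-corrected inhibition of lipid staining of at least 50% with the nuclear-stain viability signal not falling by more than 50%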;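 also: 0% = DMSO wells and 100% = triacsin C control wells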
GRK2 inh – inhibitors of human GRK2 displacing RNA aptamer | bead flow cytometry, FAM-aptamer displacement from GRK2 | 330,000 tested, 0.59% active | P25098 | inhibition of aptamer binding, % at 10 µM;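 active = inhibition of aptamer binding above 40%, roughly 3 SD of noise, on plates passing a quality check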;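 also: median bead fluorescence of bound FAM aptamer so fluorescent compounds give negative values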
NTR1 agonist – NTR1 (human) agonism. P30989. NTR1-U2OS beta-arrestin-GFP spot imaging, agonist mode. activation, % at 20 µM. 330,000 tested, 0.17% active;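 active = activation at or above 40% of the spot to cytoplasm intensity ratio, with at least 20 cells analyzed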;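 also: 0% = DMSO without peptide and 100% = 100 nM NTR1 peptide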
Target sequence (P30989 whole entry, looked up): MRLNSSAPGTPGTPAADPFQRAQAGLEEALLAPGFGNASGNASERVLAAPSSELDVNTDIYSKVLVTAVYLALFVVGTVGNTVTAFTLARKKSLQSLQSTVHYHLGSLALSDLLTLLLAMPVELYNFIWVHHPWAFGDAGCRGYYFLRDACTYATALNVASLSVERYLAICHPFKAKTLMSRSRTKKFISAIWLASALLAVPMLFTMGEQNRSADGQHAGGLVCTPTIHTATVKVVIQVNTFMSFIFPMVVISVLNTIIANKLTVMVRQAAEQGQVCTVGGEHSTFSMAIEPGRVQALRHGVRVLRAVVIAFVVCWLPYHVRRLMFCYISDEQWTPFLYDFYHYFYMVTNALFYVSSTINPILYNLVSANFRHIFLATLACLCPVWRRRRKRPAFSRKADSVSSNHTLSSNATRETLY
Lipid droplet – modulators of hepatic lipid droplet formation; AML12 mouse hepatocytes, oleate lipid droplets, BODIPY imaging; AID 1656; 240,000 tested, 0.4% active; inhibition, % at 6.5 µM;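 active = lipid droplet intensity inhibited by at least 50%, with more than 500 cells counted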
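Assay system: AML12 mouse liver cells | Compound: 6.5 µM single-point dosing | Schedule: Overnight exposure | Technique: Fluorescence imaging, 20x objective, two fields per well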
Arr AP2 CP1 – blocks beta-arrestin peptide binding to human AP2. shares compounds with Arrestin-AP2 inh. GST-AP2 beads, FITC arrestin peptide binding, flow cytometry; GST-fused beta2-adaptin appendage, R879A mutant. inhibition, % at 10 µM. 1,300 tested, 2% active;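 active = inhibition above a set limit, roughly 3 SD of non-fluorescent compound noise, cut at about 38% in these data; inactive = inhibition at or below that limit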;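 also: loss of bead fluorescence from 50 nM FITC arrestin peptide bound to appendage; 0% = negative control wells and 100% = excess unlabelled arrestin peptide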
GST-FITC bead – disrupts GST binding to glutathione beads, arrestin-AP2 artifact | AID 588338 | 1,300 tested, 2% active | GST-fluorescein binding to GSH beads, fluorescence, counter-screen | shares compounds with Arrestin-AP2 inh | inhibition, % at 10 µM;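 active = inhibition above 50%, about 3 SD of the inhibition seen with non-fluorescent compounds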;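 also: fluorescein maleimide labelled GST captured on 4 micron glutathione beads; higher means more loss of bead fluorescence from quenching or blocked binding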
* hit, by the source's call.

CCN(CC)C(=S)NC(=O)c1cc(OC)c(OC)c(OC)c1 was read as Arrestin-AP2 inh 57*, B2AR ag 1, TAG inh 12, GRK2 inh 1, NTR1 agonist 0, Lipid droplet 1, Arr AP2 CP1 -13 and GST-FITC bead -6.
Cc1c(C(N)=O)sc(N)c1C(=O)OC(C)C was read as Arrestin-AP2 inh -10, B2AR ag -10, TAG inh 1, GRK2 inh 5 and NTR1 agonist 1.
`COC(=O)[C@H](Cc1c[nH]c2ccccc12)NC(=O)Cc1c[nH]c2ccccc12` gave Arrestin-AP2 inh -6, B2AR ag 0, GRK2 inh 0, NTR1 agonist -1 and Lipid droplet -4.
Screening COc1cc(SC)ccc1C(=O)OCC(=O)NCCC1=CCCCC1 returned Arrestin-AP2 inh 2, B2AR ag -2, TAG inh 15, GRK2 inh 0 and NTR1 agonist 2.
For COc1ccc(-n2c(C)cc(/C=C3\C(=N)N4N=C(CC(=O)N5CCOCC5)SC4=NC3=O)c2C)cc1 the results were Arrestin-AP2 inh 11, B2AR ag -1, GRK2 inh 1, NTR1 agonist 0 and Lipid droplet -2.
Cc1ccc(CN(C(=O)c2ccccc2[N+](=O)[O-])C2CCS(=O)(=O)C2)o1 (configuration not stated) was read as Arrestin-AP2 inh 34, B2AR ag 4, GRK2 inh 0, NTR1 agonist 0 and Lipid droplet 14.
COC(=O)c1ccc(C2=NOC(C)(c3nnc(Cc4ccccc4)o3)C2)cc1 (configuration not stated) was read as Arrestin-AP2 inh -6, B2AR ag -1, TAG inh -10 and NTR1 agonist -3.
Screening O=C(Nc1cnccn1)Nc1ccccc1F returned Arrestin-AP2 inh -14, B2AR ag 1, TAG inh 22, GRK2 inh 0, NTR1 agonist 0, Lipid droplet -4, Arr AP2 CP1 -6 and GST-FITC bead 2.
Cn1c(=O)c2c(ncn2CC(=O)N2CCN(S(=O)(=O)c3ccccc3)CC2)n(C)c1=O was read as Arrestin-AP2 inh 57*, B2AR ag 3, TAG inh 8, GRK2 inh 5, NTR1 agonist 0, Lipid droplet -3, Arr AP2 CP1 -2 and GST-FITC bead -4.
Screening COc1cc(NC(=O)C(C)Oc2ccccc2)c(C(=O)O)cc1OC (configuration not stated) returned Arrestin-AP2 inh -1, B2AR ag 0, TAG inh 3, GRK2 inh 3, NTR1 agonist 1, Lipid droplet 21, Arr AP2 CP1 -6 and GST-FITC bead -5.
CCOC(=O)[C@H]1[C@H]2COc3ccc(OC)cc3[C@@H]2N2C(=O)c3ccc(Cl)cc3NC(=O)[C@@]12C was read as Arrestin-AP2 inh -4, B2AR ag -4, TAG inh -11 and NTR1 agonist -3.
`Cn1c(N)c(C(=O)COC(=O)c2ccc(OC(F)F)cc2)c(=O)n(C)c1=O` gave Arrestin-AP2 inh 16, B2AR ag -8, TAG inh 3, GRK2 inh 1, NTR1 agonist 2, Arr AP2 CP1 0 and GST-FITC bead -1.
O=C(COC(=O)c1ccc(F)cc1F)c1ccc[nH]1 was read as Arrestin-AP2 inh 72*, B2AR ag 7, TAG inh 1, NTR1 agonist 1, Arr AP2 CP1 -4 and GST-FITC bead 2.
`O=C(NNC1=NS(=O)(=O)c2ccccc21)c1ccc(Cl)cc1` gave Arrestin-AP2 inh 58*, B2AR ag 2, TAG inh -1, GRK2 inh 0, NTR1 agonist 2, Lipid droplet 5, Arr AP2 CP1 -11 and GST-FITC bead 0.
For CC1CN(S(=O)(=O)c2cccc(C(=O)OCCOc3ccccc3)c2)CC(C)O1 (configuration not stated) the results were Arrestin-AP2 inh -6, B2AR ag -1, TAG inh -3, GRK2 inh 4 and NTR1 agonist 0.

Bioassay records from PubChem.
